ERa SRC1 inh: ERα–SRC-1 coactivator interaction inhibitors, primary screen, biochemical, TR-FRET, ERα LBD, estradiol-bound. AID 629, 2007. TR-FRET ER-alpha LBD / SRC-1 peptide. inhibition, % at 25.6 µM. Estrogen receptor (Homo sapiens), P03372. hit rate 1.7% among 86,000; in the data active = inhibition above about 50%;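 note: 0% = receptor plus peptide control and 100% = peptide only without receptor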
BAP1 inh: inhibitors of BAP1 deubiquitinase, primary screen, biochemical, Ub-AMC fluorescence, kinetic; calls only at 20 µM; Ubiquitin carboxyl-terminal hydrolase BAP1 (Homo sapiens), Q92560; hit rate 0.48% among 72,000; recombinant BAP1, Ub-AMC hydrolysis fluorescence kinetic; active compounds read low;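 active = activity remaining at or below 50% of control, provided the compound also passes the data quality filters; inactive = the rest, including low values that fail the filters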;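 note: 100% = DMSO wells rate and 0% = substrate alone blank rate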
ERa SRC1 pot: enhancers of ERα–SRC-1 coactivator binding, primary screen, biochemical, TR-FRET, ERα LBD, low estradiol | hit rate 1.3% among 86,000 | TR-FRET ERalpha-LBD/SRC-Cy5 coactivator binding, 2 h; 100 = basal binding, no effect | AID 639, 2007 | Estrogen receptor (Homo sapiens), P03372 | coactivator binding (% of control), % at 25.6 µM; in the data active = activity above about 200%;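 note: binding measured in presence of low estradiol as agonist stimulus; 0% = peptide alone without receptor and 100% = receptor with peptide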
ERb coact inh: inhibitors of ERβ-SRC1 coactivator interaction, primary screen, biochemical, TR-FRET, ERβ LBD, SRC-1 peptide | Estrogen receptor beta (Homo sapiens), Q92731 | TR-FRET ER-beta LBD / SRC1-Cy5 peptide binding; receptor agonist-loaded with 1 µM estradiol | inhibition, % at 25.6 µM | hit rate 1.3% among 86,000 | AID 633, 2007;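 active = compounds whose percent inhibition of the receptor-coactivator binding signal exceeds about 50% in the single-dose screen, limit read from the data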;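 note: 0% = receptor plus peptide wells without compound and 100% = peptide-only wells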
Target sequence (Q92731 whole entry, looked up, the tested form may be a part): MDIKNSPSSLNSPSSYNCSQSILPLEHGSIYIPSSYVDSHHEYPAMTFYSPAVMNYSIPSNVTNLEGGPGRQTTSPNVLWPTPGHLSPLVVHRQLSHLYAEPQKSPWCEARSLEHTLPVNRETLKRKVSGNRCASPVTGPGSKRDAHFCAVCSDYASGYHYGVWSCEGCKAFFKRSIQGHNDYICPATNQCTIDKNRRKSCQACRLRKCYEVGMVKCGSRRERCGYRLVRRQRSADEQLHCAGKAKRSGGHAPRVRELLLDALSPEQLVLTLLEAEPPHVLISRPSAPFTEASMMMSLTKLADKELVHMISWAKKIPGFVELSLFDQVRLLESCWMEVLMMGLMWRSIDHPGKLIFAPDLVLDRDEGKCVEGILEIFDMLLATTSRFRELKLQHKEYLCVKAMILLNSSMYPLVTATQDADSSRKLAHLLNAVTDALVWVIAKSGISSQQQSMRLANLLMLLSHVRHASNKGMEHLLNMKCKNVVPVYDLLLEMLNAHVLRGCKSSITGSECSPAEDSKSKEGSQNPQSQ
SF1 activator: activators of human SF-1, primary screen, cell-based, CHO-K1, Gal4-SF-1 LBD, luciferase luminescence. CHO-K1 Gal4-SF-1 LBD luciferase reporter; % increase over DMSO SF-1-specific signal. activation, % at 10 µM. hit rate 1.9% among 65,000. AID 522, 2006;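 active = activation above the mean activation of all tested compounds plus 3 SD, cut at about 50% in these data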
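Compound – one dose, 10 µM compound, 1% DMSO · Test system – transient Gal4-SF-1 LBD reporter, CHO-K1 · Input – 4,000 cells in each well · Read-out basis – percent activation relative to DMSO median and mock-transfected background · Replicates – single measurement per compound · Technique – steady-glow luciferase luminescence, read after 15 min reagent incubation · Timing – 20 h compound treatment, 37 °C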
RORA act: activators of orphan receptor RORA, primary screen, cell-based, luminescence | Nuclear receptor ROR-alpha (Homo sapiens), P35398 | CHO-K1 Gal4-RORA LBD luciferase reporter; percent increase over mock-subtracted basal signal | activation, % at 10 µM | hit rate 1.5% among 65,000;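 active = activation above the mean of all tested compounds plus 3 SD, cut at about 49% in these data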;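 note: 0% = DMSO-treated RORA cells and 100% = added signal equal to DMSO minus mock-transfected cells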
An asterisk follows results filed as active; [ ] = dose if it differs, or a comment. Only some compounds are listed: those with a hit (about 5.1% of all), similar ones and a draw of the others.

Results for CC(C)(C)n1ncc2c(=O)n(CC(=O)NCc3ccc(F)cc3)cnc21 ?
ERa SRC1 inh: 14; BAP1 inh: inactive; ERa SRC1 pot: 103; ERb coact inh: 15; SF1 activator: 92*; RORA act: 67*

How did CN(C)S(=O)(=O)N(CC(=O)N(Cc1ccccc1)Cc1ccccc1)c1ccccc1 do in these assays?
ERa SRC1 inh: 55*; ERa SRC1 pot: 111; ERb coact inh: 37

How did CC(=O)c1ccc(C(=O)Nc2nc3c(ccc4ccccc43)s2)cc1 do in these assays?
BAP1 inh: inactive

Results for Cc1ccc2nc(/C(C#N)=C/c3cn[nH]c3-c3ccc(F)cc3)[nH]c2c1 ?
ERa SRC1 inh: -12; ERa SRC1 pot: 97; ERb coact inh: -13

What do the screens show for `Cc1csc(NC(=O)Nc2cccc(Cl)c2)n1`?
ERa SRC1 inh: 7; BAP1 inh: inactive; ERa SRC1 pot: 94; ERb coact inh: -7; SF1 activator: 63*; RORA act: 70*

Results for O=[N+]([O-])c1ccc(/C=N/Nc2nc(N3CCCCCC3)nc(N3CCCCCC3)n2)o1 ?
ERa SRC1 inh: 14; ERa SRC1 pot: 80; ERb coact inh: 96*[fluorescence artefact?]

How did CC(C)Sc1nc2c(cnn2-c2ccccc2)c(=O)[nH]1 do in these assays?
ERa SRC1 inh: 2; BAP1 inh: inactive; ERa SRC1 pot: 106; ERb coact inh: 1; SF1 activator: 3; RORA act: -18

How did COc1ccccc1C(=O)Oc1cccc(N2C(=O)C3CCCCC3C2=O)c1 (configuration not stated) do in these assays?
BAP1 inh: inactive

Results for c1ccc(Cn2c(CSc3nnnn3-c3ccccc3)nc3ccccc32)cc1 ?
ERa SRC1 inh: 64*[fluorescence artefact?]; ERa SRC1 pot: 73; ERb coact inh: 18; SF1 activator: -2; RORA act: -1

How did COc1cc(C2NC(=O)NC(C)=C2C(=O)OCCC#N)ccc1O (configuration not stated) do in these assays?
BAP1 inh: inactive

What do the screens show for `Cn1c(Cc2ccccc2)nnc1SCC(=O)c1cccs1`?
ERa SRC1 inh: 57*; ERa SRC1 pot: 91; ERb coact inh: -7

Results for COc1ccc(-c2c(C#N)c(C)nc3c2C(=O)c2ccccc2-3)cc1 ?
ERa SRC1 inh: 2; ERa SRC1 pot: 373*; ERb coact inh: 2

Results for CCN(c1ccccc1)S(=O)(=O)c1cc(C(=O)O)ccc1C ?
ERa SRC1 inh: 76*; ERa SRC1 pot: 12; ERb coact inh: 74*

How did COc1cccc(NS(=O)(=O)c2ccc3[nH]cc(C(=O)NCCN4CCOCC4)c(=O)c3c2)c1 do in these assays?
ERa SRC1 inh: 26; BAP1 inh: inactive; ERa SRC1 pot: 53; ERb coact inh: -22; SF1 activator: 8; RORA act: -8

How did CCOC(=O)N1CCN(C(=O)CCCOc2ccccc2)CC1 do in these assays?
ERa SRC1 inh: -5; BAP1 inh: inactive; ERa SRC1 pot: 100; ERb coact inh: -1; SF1 activator: 75*; RORA act: 38

Results for C=CCNC(=O)C(Cc1ccccc1)C(=O)OCC (configuration not stated) ?
BAP1 inh: inactive

How did COc1ccc(C=NC2=NN(c3cccc(C(F)(F)F)c3)CC2)cc1 do in these assays?
BAP1 inh: inactive

How did Cc1nn(C)c(C)c1NC(=O)CSc1nc(Cc2ccccc2)nc2c1cnn2-c1ccccc1 do in these assays?
ERa SRC1 inh: 82*[fluorescence artefact?]; BAP1 inh: inactive; ERa SRC1 pot: 141; ERb coact inh: 56*[fluorescence artefact?]; SF1 activator: -15; RORA act: -1

What do the screens show for `CC(C)(C)c1ccc(C(=O)Nc2nnc(-c3ccc(F)cc3)s2)cc1`?
BAP1 inh: inactive

How did O=C(CSc1nc2c(c(=O)n1-c1ccc(Br)cc1)SCC2)Nc1nccs1 do in these assays?
ERa SRC1 inh: 59*; BAP1 inh: inactive; ERa SRC1 pot: 152; ERb coact inh: 25; SF1 activator: -8; RORA act: 9

How did Cc1nnc(NC(=O)C(C)C)s1 do in these assays?
BAP1 inh: inactive

What do the screens show for `CCOC(=O)c1sc(N)nc1C`?
BAP1 inh: inactive

How did Cc1nn(-c2ccccc2)c2sc(C(=O)c3c(N)n(C)c(=O)n(C)c3=O)cc12 do in these assays?
ERa SRC1 inh: -11; BAP1 inh: inactive; ERa SRC1 pot: 550*; ERb coact inh: 13; SF1 activator: 29; RORA act: 16

Results for CCc1nnc(NC(=O)CSc2ncnc3c2oc2ccccc23)s1 ?
ERa SRC1 inh: -18; BAP1 inh: inactive; ERa SRC1 pot: 238*[fluorescence artefact?]; ERb coact inh: 16; SF1 activator: 7; RORA act: 12

How did CNc1ccc(Br)cc(C(=O)/C=C/c2cccc(OC)c2OC)c1=O do in these assays?
ERa SRC1 inh: 42; ERa SRC1 pot: 73; ERb coact inh: 55*[fluorescence artefact?]

How did Cc1c(C(=O)N2CCCCCC2)oc2ccccc12 do in these assays?
ERa SRC1 inh: -2; BAP1 inh: inactive; ERa SRC1 pot: 108; ERb coact inh: -7; SF1 activator: -3; RORA act: -5

Results for O=C(c1ccc2c(c1)c(=O)oc1ccccc12)N1CCCCC1 ?
ERa SRC1 inh: 3; BAP1 inh: inactive; ERa SRC1 pot: 111; ERb coact inh: 12; SF1 activator: 42; RORA act: 50*

What do the screens show for `COCCNC(=O)c1cc2sc3ccccc3c2s1`?
ERa SRC1 inh: -18; BAP1 inh: inactive; ERa SRC1 pot: 102; ERb coact inh: -25; SF1 activator: 50*; RORA act: 61*

What do the screens show for `O=c1c2cc(N3CCOCC3)ccc2[nH]c(=S)n1Cc1cccc(Cl)c1`?
ERa SRC1 inh: 3; ERa SRC1 pot: 127; ERb coact inh: 0
